The test system of test [1] is Rattus norvegicus. Briefly: Inhibition of increase in serum glucose level in sucrose-loaded Wistar rat at 25 mg/kg, po after 0.5 hrs. In kind it is functional. Summed up: (§1)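 Male Wistar rats (about 130-150 g) fasted 20-24 h, water allowed. Test sample suspended in 5% acacia solution, given orally at 10 mL/kg; controls get vehicle. Thirty minutes later, 20% (w/v) sucrose at 5 mL/kg po (water for the normal group). Serum taken 0.5, 1 and 2 h after loading; glucose measured by glucose-oxidase method. Means ± SEM; one-way ANOVA with Dunnett's test.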

For test [2], the system named is Rattus norvegicus. Put plainly: Inhibition of increase in serum glucose level in sucrose-loaded Wistar rat at 25 mg/kg, po after 2 hrs. The format is functional. Summed up: as §1
The test system of test [3] is Rattus norvegicus. Put plainly: Inhibition of increase in serum glucose level in sucrose-loaded Wistar rat at 12.5 mg/kg, po after 0.5 hrs. In kind it is functional. In a few lines: as §1
For test [4], the system named is Rattus norvegicus. Put plainly: Inhibition of increase in serum glucose level in sucrose-loaded Wistar rat at 25 mg/kg, po after 1 hr. The format is functional. Summed up: as §1
The test system of test [5] is Rattus norvegicus. Put plainly: Inhibition of increase in serum glucose level in sucrose-loaded Wistar rat at 12.5 mg/kg, po after 2 hrs. In kind it is functional. In a few lines: as §1
Test [6] deals with Rattus norvegicus. Briefly: Inhibition of increase in serum glucose level in sucrose-loaded Wistar rat at 12.5 mg/kg, po after 1hr. In kind it is functional. Summed up: as §1
Test [7] has as its system Rattus norvegicus. Put plainly: Inhibition of increase in serum glucose level in sucrose-loaded Wistar rat at 100 mg/kg, po after 2 hrs. In kind it is functional. Summed up:
as §1

For test [8], the system named is Rattus norvegicus. Briefly: Inhibition of increase in serum glucose level in sucrose-loaded Wistar rat at 100 mg/kg, po after 0.5 hrs. The format is functional. Summed up:
as §1

Test [9] deals with Rattus norvegicus. Put plainly: Inhibition of increase in serum glucose level in sucrose-loaded Wistar rat at 50 mg/kg, po after 2 hrs. The format is functional. Summed up:
as §1

For test [10], the system named is Mus musculus. Briefly: Suppression of gastric emptying in CMC-Na-loaded mouse at 25 mg/kg, po after 30 mins. In kind it is functional, Stomach. In a few lines: (§2)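 Male ddY mice (about 30-32 g) fasted 20-24 h, dosed orally in 5% acacia (10 mL/kg) 30 min before an intragastric meal of 1.5% CMC-Na with 0.05% phenol red (0.5 mL/mouse). Killed 30 min later; stomach homogenized in 0.1 M NaOH, TCA-deproteinized, alkalinized, read at 560 nm. Emptying % calculated against mice killed immediately after the meal. Means ± SEM, Dunnett's test.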

Test [11] has as its system Rattus norvegicus. Put plainly: Inhibition of increase in serum glucose level in sucrose-loaded Wistar rat at 100 mg/kg, po after 1 hr. In kind it is functional. Summed up:
as §1

In test [12] the test system is Mus musculus. Put plainly: Suppression of gastric emptying in CMC-Na-loaded mouse at 50 mg/kg, po after 30 mins. The format is functional, Stomach. Summed up:
as §2

The subject of test [13] is Rattus norvegicus. Briefly: Inhibition of increase in serum glucose level in sucrose-loaded Wistar rat at 50 mg/kg, po after 1 hr. In kind it is functional. Summed up: as §1
Test [14] concerns Rattus norvegicus. Put plainly: Inhibition of increase in serum glucose level in sucrose-loaded Wistar rat at 50 mg/kg, po after 0.5 hrs. The format is functional. Summed up: as §1
The test system of test [15] is Rattus norvegicus. Put plainly: Inhibition of increase in serum glucose level in sucrose-loaded Wistar rat at 500 mg/kg, po after 1 hr. In kind it is functional. In a few lines:
as §1

Test [16] concerns Rattus norvegicus. Put plainly: Inhibition of increase in serum glucose level in sucrose-loaded Wistar rat at 125 mg/kg, po after 2 hrs. In kind it is functional. Summed up:
as §1

In test [17] the test system is Rattus norvegicus. Put plainly: Inhibition of increase in serum glucose level in sucrose-loaded Wistar rat at 500 mg/kg, po after 2 hrs. The format is functional. Summed up: as §1
Test [18] relates to Rattus norvegicus. Put plainly: Inhibition of increase in serum glucose level in sucrose-loaded Wistar rat at 500 mg/kg, po after 0.5 hrs. The format is functional. Summed up: as §1
Test [19] relates to Rattus norvegicus. Put plainly: Inhibition of increase in serum glucose level in sucrose-loaded Wistar rat at 125 mg/kg, po after 0.5 hrs. In kind it is functional. Summed up: as §1
For test [20], the system named is Rattus norvegicus. Put plainly: Inhibition of increase in serum glucose level in sucrose-loaded Wistar rat at 125 mg/kg, po after 1 hr. In kind it is functional. Summed up:
as §1

For `CCCCNC(=O)NS(=O)(=O)c1ccc(C)cc1` [TOLBUTAMIDE], the Activity stood at 138.1 mg/dL in test [1]; 99.5 mg/dL in test [2]; 152.6 mg/dL in test [3]; 106.3 mg/dL in test [4]; 114.9 mg/dL in test [5]; 130.5 mg/dL in test [6].
Turning to `C[C@@H]1CC[C@@]2(NC1)O[C@H]1C[C@H]3[C@@H]4CC=C5C[C@@H](O[C@@H]6O[C@H](CO)[C@H](O)[C@H](O[C@@H]7O[C@H](CO)[C@@H](O)[C@H](O)[C@H]7O)[C@H]6O[C@@H]6O[C@@H](C)[C@H](O)[C@@H](O)[C@H]6O)CC[C@]5(C)[C@H]4CC[C@]3(C)[C@H]1[C@@H]2C` [SOLASONINE], the Activity is 121.9 mg/dL in test [7]; 158.8 mg/dL in test [1]; 124.7 mg/dL in test [8]; 129.5 mg/dL in [2]; 135.4 mg/dL in [9]; 75.4% in [10]. The Activity in test [11] came to 122.4 mg/dL; in [12], 74.8%; in [13], 136.7 mg/dL; in [4] it was 157.6 mg/dL; in [14], 132.7 mg/dL.
Consider `CN(C)C(=N)NC(=N)N` [METFORMIN], for which the Activity in test [15] was 105.6 mg/dL; in test [16], 115.5 mg/dL; in [17] it was 119.8 mg/dL; in test [18] it was 113.1 mg/dL; in test [19] it was 134.8 mg/dL; in test [20] it was 136 mg/dL.
Take `C[C@@H]1CC[C@@]2(NC1)O[C@H]1C[C@H]3[C@@H]4CC=C5C[C@@H](O[C@@H]6O[C@H](CO)[C@@H](O[C@@H]7O[C@@H](C)[C@H](O)[C@@H](O)[C@H]7O)[C@H](O)[C@H]6O[C@@H]6O[C@@H](C)[C@H](O)[C@@H](O)[C@H]6O)CC[C@]5(C)[C@H]4CC[C@]3(C)[C@H]1[C@@H]2C` [SOLAMARGINE]: the Activity in test [7] amounted to 122.3 mg/dL; in [1], 141.7 mg/dL; in [8], 118.5 mg/dL; in [2], 133.7 mg/dL; in test [9] it was 118.7 mg/dL; in test [10], 73.7%. For the same compound, the Activity in test [11] turned out to be 116.6 mg/dL; in [12], 58.4%; in test [13], 117.1 mg/dL; in [4], 139.9 mg/dL; in test [14], 124.3 mg/dL.

The values above are taken from ChEMBL document CHEMBL1141378, “Structures of steroidal alkaloid oligoglycosides, robeneosides A and B, and antidiabetogenic constituents from the Brazilian medicinal plant Solanum lycocarpum” (2007).
